# Test results from article PMC3401603 (Nature Chemical Biology, 2012).
# How the values were obtained:
# wild-type menin = wild-type menin (Homo sapiens, UniProt O00255); test: Thermal shift assay, wild-type menin; assay type: binding
# M278K menin mutant = M278K menin mutant (Homo sapiens, UniProt O00255, M278K); test: Thermal shift assay, M278K menin mutant; assay type: binding
# Y323K menin mutant = Y323K menin mutant (Homo sapiens, UniProt O00255, Y323K); test: Thermal shift assay, Y323K menin mutant; assay type: binding
# menin-MLL-AF9 complex = menin-MLL-AF9 complex (Homo sapiens, UniProt O00255); test: Co-immunoprecipitation in HEK293 cells transfected with Flag-MLL-AF9; assay type: cell-based
# Method in brief: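 Menin co-precipitating with Flag-MLL-AF9 was detected by Western blot. Untransfected cells controlled for endogenous menin and for absence of MLL-AF9. Menin and MLL-AF9 expression levels were also checked by Western blot.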
# MLL-AF9 transduced BMC = test: MTT cell viability assay, MLL-AF9 transduced BMC; assay type: cell-based, mouse
# Method in brief: (§1)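 Retrovirally transduced mouse bone marrow cells were grown in IMDM with 15% FBS, 1% penicillin/streptomycin and IL-3. Growth inhibition by the test compound was measured by MTT viability assay. Quadruplicates, mean ± s.d.; three experiments.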
# MLL-ENL transduced BMC = test: MTT cell viability assay, MLL-ENL transduced BMC; assay type: cell-based, mouse
# Method in brief: as §1
# E2A-HLF transduced BMC = test: MTT cell viability assay, E2A-HLF transduced BMC; assay type: cell-based, mouse
# Method in brief: as §1
# MLL-AF9 transformed BMC [1] = test: Methylcellulose colony formation assay, MLL-AF9 transformed BMC; assay type: cell-based, mouse; conditions: 7 days
# Method in brief: (§2)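 Transduced BMC were plated at 5×10³ cells/ml in methylcellulose medium containing 20% IMDM, 1% penicillin/streptomycin, IL-3 and either the test compound or 0.25% DMSO. Colonies were stained with iodonitrotetrazolium chloride (1 mg/ml final, 37 °C, 30 min) and counted. For a second round, unstained colonies were counted, washed out in PBS, and 5×10³ cells were replated in the same medium with compound, then stained and counted.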
# E2A-HLF transformed BMC [2] = test: Methylcellulose colony formation assay, E2A-HLF transformed BMC; assay type: cell-based, mouse
# Method in brief: as §2
# MLL-AF9 transformed BMC [3] = test: Differentiation by morphology; assay type: cell-based, mouse; conditions: 7 to 10 days, 25 μM
# MLL-ENL transformed BMC = test: Differentiation by morphology, MLL-ENL transformed BMC; assay type: cell-based, mouse
# E2A-HLF transformed BMC [4] = test: Differentiation by morphology, E2A-HLF transformed BMC; assay type: cell-based, mouse
# [5] = test system: CD11b expression in MLL-AF9 transformed BMC; test: CD11b expression by flow cytometry, MLL-AF9 transformed BMC; assay type: cell-based, mouse; conditions: 7 days of treatment
# Method in brief: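 BMC were cultured in IMDM with 15% FBS, penicillin/streptomycin and IL-3, and plated at 5×10⁵ cells/ml with the test compound or 0.25% DMSO. Every 48h the medium was changed, viable density restored and compound resupplied. 1.5×10⁵ cells were washed in PBS/1% FBS/0.1% NaN₃, stained with Pacific Blue anti-mouse CD11b (4 °C, 30 min), then Annexin V-FITC/PI, and run on flow cytometry. Triplicates, mean ± s.d.; one-way ANOVA against DMSO; three experiments.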
# Hoxa9 [6] = test: Quantitative RT-PCR of Hoxa9 in MLL-AF9 transduced BMC; assay type: cell-based, mouse; conditions: 6 days
# Meis1 [7] = test: Quantitative RT-PCR of Meis1 in MLL-AF9 transduced BMC; assay type: cell-based, mouse; conditions: 6 days
# [8] = test system: menin and MLL-AF9 at the Hoxa9 locus; test: ChIP at the Hoxa9 locus in MLL-AF9 transduced BMC; assay type: cell-based, mouse; conditions: 12.5 μM
# Method in brief: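 ChIP used BMC exposed to the test compound at 12.5 μM or to DMSO. Antibodies were against menin and AF9, with IgG as control. Enrichment was read at two sites in the Hoxa9 promoter region. Duplicate samples, mean ± s.d.; two experiments.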
# [9] = test system: MV4;11 (harboring MLL-AF4); test: MTT cell viability assay, MV4; assay type: cell-based, human; conditions: MV4;11, MTT, 72h
# Method in brief: (§3)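 Growth inhibition was read by MTT viability assay, with 72h treatment stated for KOPN-8 and MV4;11. Media: KOPN-8 and ML-2, RPMI-1640 with 10% FBS. MV4;11, RPMI-1640 with 10% FBS, 1% penicillin/streptomycin and NEAA. MonoMac-6, RPMI-1640 with 15% FBS, human insulin, penicillin/streptomycin and NEAA. For KOPN-8 and MV4;11: four samples, mean ± s.d., three experiments.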
# KOPN-8 (MLL-ENL) = test: MTT cell viability assay, KOPN-8; assay type: cell-based, human; conditions: KOPN-8, MTT, 72h
# Method in brief: as §3
# ML-2 (MLL-AF6) = test: MTT cell viability assay, ML-2; assay type: cell-based, human; conditions: ML-2, MTT
# Method in brief: as §3
# MonoMac6 (MLL-AF9) = test: MTT cell viability assay, MonoMac6; assay type: cell-based, human
# Method in brief: as §3
# [10] = test system: Kasumi-1, ME-1, HAL-01 and REH; test: Growth of human acute leukemia cell lines lacking MLL fusions; assay type: cell-based; conditions: low HOXA9: Kasumi-1, ME-1, HAL-01, REH
# MV4;11 = test: Annexin V/PI apoptosis assay, MV4; assay type: cell-based, human; conditions: MV4;11, 48h
# Method in brief: (§4)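 Cells were seeded at 5×10⁵ cells/ml and exposed to the test compound or vehicle (0.25% DMSO final) for 48h at 37 °C in 5% CO₂. 1.5×10⁵ cells were then stained with Annexin V-FITC and propidium iodide in Annexin V binding buffer for 10 min at room temperature in the dark, and analysed by flow cytometry. Three experiments in triplicate; mean and SD.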
# MonoMac6 = test: Annexin V/PI apoptosis assay, MonoMac6; assay type: cell-based, human; conditions: MonoMac6, 48h
# Method in brief: as §4
# MV4;11 leukemia cells = test: Cell cycle analysis by FACS after PI staining, MV4; assay type: cell-based, human; conditions: MV4;11, PI staining
# [11] = test system: CD11b expression in THP-1 cells; test: CD11b expression by flow cytometry, THP-1; assay type: cell-based, human; conditions: THP-1, 6 days of treatment
# HOXA9 [12] = test: qRT-PCR of HOXA9 in THP-1 cells; assay type: cell-based, human; conditions: THP-1, 6 days
# Method in brief: (§5)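 THP-1 cells in RPMI-1640 with 10% FBS, 1% penicillin/streptomycin and NEAA were treated with the test compound for 6 days. Total RNA (100–1000 ng) was reverse transcribed, and TaqMan qPCR measured human HOXA9 or MEIS1, normalised to 18S rRNA by the comparative Ct method. Duplicates, mean ± s.d.; three experiments.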
# MEIS1 [13] = test: qRT-PCR of MEIS1 in THP-1 cells; assay type: cell-based, human; conditions: THP-1, 6 days
# Method in brief: as §5
# menin-MLL-AF9 complex, sequence (O00255 whole entry, one chain of several): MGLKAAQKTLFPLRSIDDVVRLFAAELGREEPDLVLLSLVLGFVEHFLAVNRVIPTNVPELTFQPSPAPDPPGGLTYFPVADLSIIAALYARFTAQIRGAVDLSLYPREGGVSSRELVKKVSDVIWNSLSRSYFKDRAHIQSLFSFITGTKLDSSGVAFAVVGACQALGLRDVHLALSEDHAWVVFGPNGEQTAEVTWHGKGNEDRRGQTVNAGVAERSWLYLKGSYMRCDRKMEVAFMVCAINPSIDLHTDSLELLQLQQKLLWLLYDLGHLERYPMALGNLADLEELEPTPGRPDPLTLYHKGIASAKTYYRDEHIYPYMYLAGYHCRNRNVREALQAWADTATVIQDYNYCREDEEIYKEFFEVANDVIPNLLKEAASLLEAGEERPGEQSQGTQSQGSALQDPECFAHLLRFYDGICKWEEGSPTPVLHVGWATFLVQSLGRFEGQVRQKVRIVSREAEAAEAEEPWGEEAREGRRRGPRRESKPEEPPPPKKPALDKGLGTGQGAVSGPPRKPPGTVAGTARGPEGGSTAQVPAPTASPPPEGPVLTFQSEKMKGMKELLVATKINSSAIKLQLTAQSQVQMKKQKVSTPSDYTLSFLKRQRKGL
# wild-type menin, sequence (O00255 whole entry): as the sequence (O00255 whole entry, one chain of several) above
# M278K menin mutant, sequence (O00255 whole entry M278K): as the sequence (O00255 whole entry, one chain of several) above, with M278K counted along it
# Y323K menin mutant, sequence (O00255 whole entry Y323K): as the sequence (O00255 whole entry, one chain of several) above, with Y323K counted along it
compound,measurement,setting,value
CCCc1cc2c(N3CCN(C4=NCC(C)(C)S4)CC3)ncnc2s1 [MI-2],binding to wild-type menin,wild-type menin,clearly observed binding
same,binding to M278K menin mutant,M278K menin mutant,no binding
same,binding to Y323K menin mutant,Y323K menin mutant,no binding
same,disruption of the menin-MLL-AF9 complex (co-IP),menin-MLL-AF9 complex,very efficiently disrupted
same,GI50,MLL-AF9 transduced BMC,~5 µM
same,GI50,MLL-ENL transduced BMC,~5 µM
same,GI50,E2A-HLF transduced BMC,> 50 µM
same,effect on colony formation,MLL-AF9 transformed BMC [1],substantially reduced colony formation
same,"effect on the number, size and morphology of colonies",E2A-HLF transformed BMC [2],only a limited effect
same,differentiation (cell morphology),MLL-AF9 transformed BMC [3],"substantial changes in morphology, indicative of monocytic differentiation"
same,differentiation (cell morphology),MLL-ENL transformed BMC,observed differentiation
same,differentiation (cell morphology),E2A-HLF transformed BMC [4],did not differentiate
same,expression of CD11b,[5],substantially increased
same,decrease of Hoxa9 expression level,Hoxa9 [6]; 12.5 μM,> 80%
same,decrease of Hoxa9 expression level,Hoxa9 [6]; 25 μM,> 80%
same,decrease of Meis1 expression level,Meis1 [7]; 12.5 μM,> 80%
same,decrease of Meis1 expression level,Meis1 [7]; 25 μM,> 80%
same,binding of menin and MLL-AF9 to the Hoxa9 locus (ChIP),[8],decreased binding of menin and MLL-AF9
same,GI50,[9],9.5 µM
same,GI50,KOPN-8 (MLL-ENL),7.2 µM
same,GI50,ML-2 (MLL-AF6),8.7 µM
same,GI50,MonoMac6 (MLL-AF9),18 µM
same,effect on proliferation,[10],very limited effect
same,Annexin V (+) and Annexin V/PI (+)/(+) cells (apoptosis),MV4;11,"substantial, and dose-dependent increase"
same,Annexin V (+) and Annexin V/PI (+)/(+) cells (apoptosis),MonoMac6,"substantial, and dose-dependent increase"
same,effect on cell cycle progression,MV4;11 leukemia cells,consistent increase in the number of cells in G0/G1 phase
same,CD11b positive cells,[11],substantial increase in CD11b positive cells
same,expression of HOXA9,HOXA9 [12],substantially reduced expression
same,expression of MEIS1,MEIS1 [13],substantially reduced expression
